Compound activity from PubChem BioAssay.
Only some compounds are listed: those with a hit (about 2.1% of all), similar ones and a draw of the others.
M5 PAM = CHRM5 positive allosteric modulation; P08912; CHO-K1 hM5, Fluo-8 calcium, ACh EC20 PAM; 0% = ACh EC20, 100% = ACh EC100; activation, % at 3 µM; 360,000 tested, 0.3% active; AID 624038;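 active = activation above the run cutoff, the mean activation of all test compounds plus 3 SD, cut at about 18% in these data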
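Assay system – human M5 receptor in CHO-K1 cells · Read-out – % activation, ACh-normalized · Technique – Fluo-8 calcium fluorescence · Dosing – single-point, 3 µM nominal · Incubation – Fluo-8 loading 80 min at 37 °C plus 30 min room temperature · Repeats – singlicate, one well per test compound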
M1 PAM = potentiates human M1 receptor response to acetylcholine; P11229; CHO-K1 hM1, Fluo-8 calcium fluorescence, ACh EC20; 0% = ACh EC20, 100% = maximal ACh; activation, % at 3 µM; 360,000 tested, 0.088% active; AID 588819; in the data active = activation above about 19%, passing the limit was not always enough
Target sequence (P11229 whole entry, looked up): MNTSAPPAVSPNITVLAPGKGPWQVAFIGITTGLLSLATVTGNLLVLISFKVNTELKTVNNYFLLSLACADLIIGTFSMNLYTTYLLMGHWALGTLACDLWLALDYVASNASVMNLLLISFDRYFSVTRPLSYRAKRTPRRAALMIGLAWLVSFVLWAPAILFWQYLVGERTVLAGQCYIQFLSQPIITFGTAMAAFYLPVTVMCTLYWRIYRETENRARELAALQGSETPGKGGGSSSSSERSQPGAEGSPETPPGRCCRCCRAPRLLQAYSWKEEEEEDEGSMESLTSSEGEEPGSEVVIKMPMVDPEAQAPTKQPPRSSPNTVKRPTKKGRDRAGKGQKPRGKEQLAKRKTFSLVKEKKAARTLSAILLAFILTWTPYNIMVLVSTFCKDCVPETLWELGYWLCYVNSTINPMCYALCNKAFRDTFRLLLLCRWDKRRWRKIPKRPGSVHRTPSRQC
M5 ag = agonists of human muscarinic M5 receptor (CHRM5) | activation, % at 3 µM | P08912 | 360,000 tested, 0.19% active | CHO-K1 hM5 cells, Fluo-8 calcium fluorescence; 0% DMSO wells, 100% maximal acetylcholine response | AID 624037;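 active = activation above the run's mean over test compounds plus 3 SD, cut at about 23% in these data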;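 note: signal is peak over basal fluorescence ratio across the kinetic read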
M5 antag = CHRM5 antagonism in calcium assay; CHO-hM5 cells, Fluo-8 calcium fluorescence, ACh EC80; inhibition, % at 3 µM; 360,000 tested, 0.59% active;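 active = inhibition above a per-plate cutoff, the mean of that plate's test compounds plus 3 SD, cut at about 27% in these data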
M1 ag = agonists of human M1 muscarinic receptor; activation, % at 3 µM; P11229; AID 588814; CHO-K1 hM1, Fluo-8 calcium fluorescence, agonist mode; 0% DMSO, 100% acetylcholine EC100; 360,000 tested, 0.33% active;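 active = activation above the run's mean compound activation plus 3 SD, cut at about 16% in these data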;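 note: peak over basal fluorescence ratio within a 140 s kinetic read after compound addition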
CHRM1 antagonist = blocks human M1 muscarinic receptor; inhibition, % at 3 µM; 360,000 tested, 1.3% active; P11229; CHO-K1 hM1, Fluo-8 calcium fluorescence, ACh EC80 antagonist;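 active = percent inhibition above its own plate's cutoff, namely the mean of that plate's compound wells plus 3 SD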;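 note: peak over basal fluorescence ratio during 140 s after agonist addition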
A number is an active result; i = inactive; nt = no result given.

SMILES | M5 PAM | M1 PAM | M5 ag | M5 antag | M1 ag | CHRM1 antagonist
Cc1noc(C)c1NC(=O)N(C)C[C@H]1Oc2ccc(NC(=O)CCC(F)(F)F)cc2C(=O)N([C@H](C)CO)C[C@@H]1C | i | i | i | i | i | i
Cc1cccc(N2CCN(S(=O)(=O)c3ccc4c(c3)NC(=O)CS4)CC2)c1C | i | i | i | i | i | i
CC1CCCN(CCCNC(=O)c2ccc(CS(=O)(=O)Cc3cccc(Cl)c3)o2)C1 (configuration not stated) | i | i | i | i | i | i
O=C(NCC(c1ccco1)N1CCCC1)c1cc(=O)[nH]c2ccccc12 (configuration not stated) | i | i | i | i | i | i
CC1CCN(C(=O)Cn2c(=O)oc3cc(S(=O)(=O)N4CCCCC4)ccc32)CC1 | i | i | i | i | i | i
Cc1cc(N2CCCC2=O)cc(C)c1S(=O)(=O)NCCOc1ccc(C(C)(C)C)cc1 | i | i | i | 33 | i | 39
O=C1c2ccccc2[C@@H]2C[C@@H](O)[C@H](Nc3cccc4ccccc34)CCN12 | i | i | i | i | i | 25
CCN(CC)CCN(C)Cc1nc(C(c2ccccc2)c2ccccc2)no1 | i | i | i | i | i | 75
O=C(O)/C=C/C(=O)N1CCN(C(c2ccccc2)c2ccccc2)CC1 | i | i | i | 27 | i | 42
COc1ccc(NC(=O)CSc2nnc(CNC(=O)c3cccs3)o2)c(OC)c1 | i | i | i | i | i | i
COc1nc(N(C)C)nc(N(C)c2cc(Cl)cc(Cl)c2)n1 | i | i | i | i | i | i
CCCCc1c(-c2cccc(OC)c2)ncn1CCc1ccccc1OC | i | nt | i | 33 | nt | nt
COc1cc2oc(=O)cc(CN3CCN(c4ccc(Cl)c(Cl)c4)CC3)c2cc1Cl | i | i | i | i | i | i
O=C(C1CCCN(S(=O)(=O)c2cccs2)C1)N1CCN(C2CCCCC2)CC1 (configuration not stated) | i | i | i | i | i | 17.3
CN(C)CCOC(=O)C12CC3CC(C1)CC(C(=O)OCCN(C)C)(C3)C2 | i | i | i | i | i | i
O=C(NCc1ccco1)c1ccc2c(c1)N(Cc1ccccc1)C(=O)CS2 | i | i | i | i | i | i
C[C@H](CO)N1C[C@H](C)[C@@H](CN(C)S(=O)(=O)c2ccccc2)Oc2ccc(NC(=O)Cn3cnnn3)cc2C1=O | i | i | i | i | i | 34
COCCNC(=O)C(c1ccc(C)o1)N(C(=O)Cn1nnc2ccccc21)c1ccccc1 (configuration not stated) | i | i | i | i | i | i
O=c1[nH]c(=O)n(C(c2ccccc2)c2ccccc2)cc1Br | i | i | i | i | i | i
O=C(Nc1ccccc1)c1nc[nH]c1C(=O)NCCNC(=O)c1[nH]cnc1C(=O)Nc1ccccc1 | i | i | i | i | i | 25
Cc1cccc(NC(=O)CC2NC3CCCCC3NC2=O)c1 (configuration not stated) | 24.1 | i | i | i | i | i
c1ccc(CNc2ncnc3sccc23)cc1 | i | i | i | 40 | i | i
Cc1ccc(C(=O)CSC2=C(C#N)C(c3ccco3)CC(=O)N2)c(C)c1 (configuration not stated) | i | i | 47 | i | 37 | i
Cc1ccc(C(=O)O/N=C(\N)Cc2cccc3ccccc23)cc1 | i | i | i | i | i | i
Cc1ccc(OS(=O)(=O)c2c(C)nn(C)c2Cl)c(C)c1 | i | i | i | 30.5 | i | 61.7
SMILES | M5 PAM | M1 PAM | M5 ag | M5 antag | M1 ag | CHRM1 antagonist
Cc1ccc(NC2=C/C(=N/S(=O)(=O)c3cccs3)c3ccccc3C2=O)cc1C | i | i | i | i | i | i
COc1ccc2[nH]c(=O)c(CNC3CCCCC3)cc2c1 | 23 | i | i | i | i | i
Cc1cccc(Cl)c1OCCCN1CCOCC1 | i | i | i | i | i | 32.2
COc1ccc2sc(N(CCN(C)C)C(=O)c3ccc4ccccc4c3)nc2c1 | i | i | i | i | 20 | i
COc1ccc(N2CCN(C(=O)c3cc(-c4cccs4)nc4ccccc34)CC2)cc1 | i | i | i | i | i | i
CCOc1ccc(NC(=O)C2CC(=O)NC(N3CCc4ccccc43)=N2)cc1 (configuration not stated) | i | i | i | i | i | i
CN1CCN(S(=O)(=O)c2ccc(NC(=O)Nc3cccc(Cl)c3)cc2)CC1 | i | i | i | i | i | i
COc1ccccc1CN(C)C(=O)c1cc(-c2cc(OC)c(OC)c(OC)c2)nc2ccccc12 | i | i | i | i | i | i
COc1cccc(C(c2nnnn2C2CCCC2)N2CCN(C/C=C/c3ccccc3)CC2)c1OC (configuration not stated) | i | i | i | 71 | i | 54
CCCCOc1ccc(C(O)(CCC)CCN2CCOCC2)cc1 (configuration not stated) | i | i | i | i | i | i
O=C1C=CC(=Nc2ccc(F)cc2)O1 | 22.2 | i | i | i | i | i
O=C(COc1cccnc1[N+](=O)[O-])Nc1cccc(Br)c1 | i | i | i | i | i | i
CC1CCCC(C)N1C(=O)COC(=O)COc1ccc(C#N)cc1 (configuration not stated) | i | i | i | i | i | i
CC(C)CCN1CCN(CC(c2ccccc2)c2ccccc2)CC1CCO (configuration not stated) | i | i | i | i | i | 35
Oc1c(Cl)cc(Cl)cc1CNc1nc2ccccc2[nH]1 | i | i | i | 36.8 | i | i
O=C1CSC2(C(=O)N3CCCc4cccc2c43)N1c1cccc(C(F)(F)F)c1 (configuration not stated) | i | i | i | 30.0 | i | 88.9
CC(=O)Nc1ccc(CN(C)CC2CCCN(CCc3cccc(C(F)(F)F)c3)C2)cc1 (configuration not stated) | i | i | i | i | i | 52
CCOC(=O)N1CCC(NC(=O)C2CCCN(Cc3nc(-c4cccc(Cl)c4)oc3C)C2)CC1 (configuration not stated) | i | i | i | i | i | 37
c1ccc2c(Nc3ccc4c(c3)OCCO4)c3c(nc2c1)CCC3 | i | i | i | i | i | i
COc1ccc2[nH]c(=O)c(CN(C(=O)NC3CCCCC3)C3CCCCC3)cc2c1 | i | i | i | i | i | i
S=c1ncc2[nH]c(=S)[nH]c2[nH]1 | i | i | i | i | i | i
COc1ccc(C2NC(=O)c3sc4nc(C)c(C(C)=O)c(-c5ccc(Cl)cc5)c4c3N2)cc1 (configuration not stated) | i | i | i | i | i | i
CC(=O)C1=C(C)NC(SCc2ccc(C#N)cc2)=C(C#N)C1c1ccco1 (configuration not stated) | i | i | i | i | i | i
